# Results taken from ChEMBL document CHEMBL3286267, “Discovery of MK-4409, a Novel Oxazole FAAH Inhibitor for the Treatment of Inflammatory and Neuropathic Pain” (ACS Med Chem Lett, 2014).
# Tests used:
# Rattus norvegicus [1] = test: Analgesic activity in Sprague-Dawley rat complete Freund's adjuvant-induced inflammatory pain model assessed as reversal of mechanical allodynia at 10 mg/kg, po single dose measured after 1 hr; type: functional
# Method in brief: (§1)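 Inflammatory pain induced in rats by intraplantar injection of complete Freund's adjuvant into the hind paw. Mechanical allodynia was assessed at 1 and 3 h after a single oral dose. For each rat, percent reversal = (postdose – predose)/(preinjury – predose), averaged over n = 6.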
# [2] = target: T1, Fatty-acid amide hydrolase 1 (Rattus norvegicus, UniProt P97612); test: Inhibition of rat FAAH lysate using AMCAA as substrate by fluorescence assay
# T1 sequence (P97612 whole entry): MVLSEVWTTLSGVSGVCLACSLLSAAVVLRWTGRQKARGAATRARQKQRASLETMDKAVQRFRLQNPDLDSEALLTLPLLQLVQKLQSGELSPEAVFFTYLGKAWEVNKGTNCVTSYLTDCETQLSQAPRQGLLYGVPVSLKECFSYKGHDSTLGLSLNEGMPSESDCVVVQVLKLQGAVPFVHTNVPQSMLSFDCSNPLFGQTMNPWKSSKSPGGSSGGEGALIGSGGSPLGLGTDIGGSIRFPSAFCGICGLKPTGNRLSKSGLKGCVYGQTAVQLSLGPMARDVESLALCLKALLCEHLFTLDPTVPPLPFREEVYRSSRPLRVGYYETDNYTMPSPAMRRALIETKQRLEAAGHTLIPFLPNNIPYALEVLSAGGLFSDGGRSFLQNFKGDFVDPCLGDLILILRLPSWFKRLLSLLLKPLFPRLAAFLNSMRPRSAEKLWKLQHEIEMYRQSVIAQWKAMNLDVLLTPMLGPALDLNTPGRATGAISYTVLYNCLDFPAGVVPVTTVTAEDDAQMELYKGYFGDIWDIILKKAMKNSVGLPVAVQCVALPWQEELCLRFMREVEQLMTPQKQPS
# Method in brief: (§2)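 In vitro assays, with values reported as the average of at least three duplicates.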
# Rattus norvegicus [3] = test: Analgesic activity in Sprague-Dawley rat complete Freund's adjuvant-induced inflammatory pain model assessed as reversal of mechanical allodynia at 10 mg/kg, po single dose measured after 3 hrs; type: functional; method in brief: as §1
# [4] = Inhibition of human vesicular monoamine transporter; method in brief: as §2
# [5] = target: Voltage-gated inwardly rectifying potassium channel KCNH2 (Homo sapiens, UniProt Q12809); test: Displacement of [35S]MK-499 from human ERG
# Sequence of Voltage-gated inwardly rectifying potassium channel KCNH2 (Q12809 whole entry): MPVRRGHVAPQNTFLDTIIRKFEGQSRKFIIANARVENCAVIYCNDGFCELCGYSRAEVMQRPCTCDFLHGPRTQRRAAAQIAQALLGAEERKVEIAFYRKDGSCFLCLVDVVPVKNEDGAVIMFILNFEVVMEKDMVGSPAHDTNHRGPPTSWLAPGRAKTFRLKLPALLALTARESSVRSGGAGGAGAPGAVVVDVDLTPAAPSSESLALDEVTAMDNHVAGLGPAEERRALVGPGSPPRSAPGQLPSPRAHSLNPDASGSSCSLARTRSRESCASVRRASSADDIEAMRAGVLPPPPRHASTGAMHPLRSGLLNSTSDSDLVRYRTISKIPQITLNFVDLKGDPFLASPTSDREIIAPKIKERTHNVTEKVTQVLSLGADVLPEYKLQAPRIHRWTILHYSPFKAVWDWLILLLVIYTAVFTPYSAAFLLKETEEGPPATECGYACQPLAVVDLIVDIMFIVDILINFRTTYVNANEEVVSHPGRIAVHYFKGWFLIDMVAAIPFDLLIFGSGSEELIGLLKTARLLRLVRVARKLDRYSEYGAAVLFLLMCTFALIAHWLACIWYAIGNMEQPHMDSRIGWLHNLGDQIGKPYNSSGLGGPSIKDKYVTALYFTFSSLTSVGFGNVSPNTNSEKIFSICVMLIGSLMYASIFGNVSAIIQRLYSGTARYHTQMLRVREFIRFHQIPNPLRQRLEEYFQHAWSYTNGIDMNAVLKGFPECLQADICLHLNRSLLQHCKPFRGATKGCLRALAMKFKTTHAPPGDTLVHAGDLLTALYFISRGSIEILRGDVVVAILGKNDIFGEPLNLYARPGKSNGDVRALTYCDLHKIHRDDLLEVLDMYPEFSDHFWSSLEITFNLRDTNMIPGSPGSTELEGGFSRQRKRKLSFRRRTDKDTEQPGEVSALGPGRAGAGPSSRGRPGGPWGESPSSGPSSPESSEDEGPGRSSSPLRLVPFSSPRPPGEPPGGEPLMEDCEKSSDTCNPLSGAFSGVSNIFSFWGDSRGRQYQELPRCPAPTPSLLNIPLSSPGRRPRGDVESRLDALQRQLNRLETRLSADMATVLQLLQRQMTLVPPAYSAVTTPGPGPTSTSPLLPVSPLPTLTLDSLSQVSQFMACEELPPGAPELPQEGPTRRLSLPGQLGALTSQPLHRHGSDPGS
# Method in brief: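 hERG K+ channel binding assay measuring displacement of the radiolabelled channel blocker [35S]MK-499. Values are averages of at least three duplicates.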
# Rattus norvegicus [6] = test: Analgesic activity in Sprague-Dawley rat complete Freund's adjuvant-induced inflammatory pain model assessed as reversal of mechanical allodynia at 30 mg/kg, po single dose measured after 3 hrs; type: functional; method in brief: as §1
# [7] = Half life in rat at 1 mg/kg, iv and 1 to 2 mg/kg, po; type: ADME, organism-based; settings: in vivo
# Method in brief: (§3)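 Rat PK given 1 mg/kg iv in DMSO/PEG400/H2O 20/60/20 and 2 mg/kg po in either Imwitor/Tween 1/1 or PEG400/Tween80/H2O 40/10/50. Half-life, clearance, volume of distribution, dose-normalized AUC (AUCN) and oral bioavailability were derived.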
# [8] = target: T2, Fatty-acid amide hydrolase 1 (Homo sapiens, UniProt O00519); test: Inhibition of human FAAH lysate using AMCAA as substrate by fluorescence assay; method in brief: as §2
# T2 sequence (O00519 whole entry): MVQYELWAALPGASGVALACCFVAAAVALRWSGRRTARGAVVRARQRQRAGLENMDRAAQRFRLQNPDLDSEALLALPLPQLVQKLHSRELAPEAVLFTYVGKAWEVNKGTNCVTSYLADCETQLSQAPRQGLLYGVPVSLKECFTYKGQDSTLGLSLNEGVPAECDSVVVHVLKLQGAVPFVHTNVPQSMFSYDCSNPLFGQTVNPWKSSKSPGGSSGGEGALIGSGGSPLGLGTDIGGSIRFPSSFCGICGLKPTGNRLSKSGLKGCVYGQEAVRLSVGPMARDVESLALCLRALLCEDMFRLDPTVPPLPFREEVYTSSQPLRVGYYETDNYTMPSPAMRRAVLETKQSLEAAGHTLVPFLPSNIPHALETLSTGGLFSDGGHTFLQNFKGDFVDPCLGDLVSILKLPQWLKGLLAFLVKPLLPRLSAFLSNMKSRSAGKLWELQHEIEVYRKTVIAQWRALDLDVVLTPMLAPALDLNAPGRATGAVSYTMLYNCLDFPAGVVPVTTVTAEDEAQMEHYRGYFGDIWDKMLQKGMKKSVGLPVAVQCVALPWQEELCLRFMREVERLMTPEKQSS
# [9] = Clearance in rat at 1 mg/kg, iv and 1 to 2 mg/kg, po; type: ADME, organism-based; settings: in vivo; method in brief: as §3
# Rattus norvegicus [10] = test: Analgesic activity in Sprague-Dawley rat complete Freund's adjuvant-induced inflammatory pain model assessed as reversal of mechanical allodynia at 30 mg/kg, po single dose measured after 1 hr; type: functional; method in brief: as §1
# [11] = Volume of distribution at steady state in rat at 1 mg/kg, iv and 1 to 2 mg/kg, po; type: ADME, organism-based; settings: in vivo, read-out: Vdss; method in brief: as §3
# [12] = Bioavailability in rat at 1 mg/kg, iv and 1 to 2 mg/kg, po; type: ADME, organism-based; settings: in vivo; method in brief: as §3
# Rattus norvegicus [13] = test: Dose normalized AUC in rat at 1 mg/kg, iv and 1 to 2 mg/kg, po; type: ADME, organism-based; settings: in vivo; method in brief: as §3
# Rattus norvegicus [14] = test: Dose normalized AUC in rat at 1 mg/kg, iv and 2 mg/kg, po; type: ADME, organism-based; settings: in vivo; method in brief: as §3
# [15] = Clearance in rat at 1 mg/kg, iv and 2 mg/kg, po; type: ADME, organism-based; settings: in vivo; method in brief: as §3
# [16] = Solubility in fasted state simulated intestinal fluid; type: ADME
# [17] = Volume of distribution at steady state in rat at 1 mg/kg, iv and 2 mg/kg, po; type: ADME, organism-based; settings: in vivo, read-out: Vdss; method in brief: as §3
# [18] = Half life in rat at 1 mg/kg, iv and 2 mg/kg, po; type: ADME, organism-based; settings: in vivo; method in brief: as §3
# [19] = Bioavailability in rat at 1 mg/kg, iv and 2 mg/kg, po; type: ADME, organism-based; settings: in vivo; method in brief: as §3
SMILES,IC50 [2],EC50 [4],half-life [7],IC50 [8],clearance [9],Vd [11],bioavailability [12],AUC/dose (Rattus norvegicus [13]),AUC/dose (Rattus norvegicus [14]),clearance [15],solubility [16],Vd [17],half-life [18],bioavailability [19],Activity (Rattus norvegicus [1]),Activity (Rattus norvegicus [3]),Ki [5],Activity (Rattus norvegicus [6]),Activity (Rattus norvegicus [10])
CS(=O)(=O)c1ccc(-c2nc(-c3ccc(F)cc3)oc2Sc2ccc(Cl)cn2)cc1,21 nM,14000 nM,–,–,–,–,–,–,–,–,–,–,–,–,46%,44%,2500 nM,–,–
CS(=O)(=O)c1ccc(-c2nc(-c3ccccc3)oc2Sc2ccc(Cl)cc2)cc1,6 nM,–,–,13 nM,–,–,–,–,–,–,–,–,–,–,–,–,28500 nM,–,–

# Continued, in another order:
IC50 [2],EC50 [4],half-life [7],IC50 [8],clearance [9],Vd [11],bioavailability [12],AUC/dose (Rattus norvegicus [13]),AUC/dose (Rattus norvegicus [14]),clearance [15],solubility [16],Vd [17],half-life [18],bioavailability [19],SMILES,Activity (Rattus norvegicus [1]),Activity (Rattus norvegicus [3]),Ki [5],Activity (Rattus norvegicus [6]),Activity (Rattus norvegicus [10])
10 nM,1160 nM,4.9 h,32 nM,33.8 mL/min/kg,15.8 L/kg,96%,1.07 µM·kg·h/mg,–,–,–,–,–,–,CC(C)(O)c1cnc(-c2nn(-c3ccc(F)cc3)cc2Sc2ccc(Cl)cc2)cn1,42%,38%,740 nM,40%,58%
8 nM,–,–,27 nM,–,–,–,–,–,–,–,–,–,–,Clc1ccc(Sc2cn(-c3ccccc3)nc2-c2ccc3c(c2)OCCO3)cc1,–,–,> 30000 nM,–,–
4.8 nM,137 nM,–,13 nM,–,–,–,–,0.39 µM·kg·h/mg,34 mL/min/kg,27 µg/mL,7.8 L/kg,2.57 h,35%,Clc1ccc(Sc2cn(-c3cccnc3)nc2-c2ccc(-c3ncon3)cc2)cc1,–,–,5210 nM,62%,49%
